{"source": "ChEMBL document CHEMBL4689842", "about": "“EUbOPEN Chemogenomics Library wave 1” (2021)", "system": "HEK-293T", "test": "Multiplex assay against HEK293T;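 as to Population Tubulin-Different-Phenotype (%): share of the cells with healthy nuclei that show this phenotype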", "assay_type": "toxicity, cell-based", "details": "human, 1 µM, compound concentration 1 uM", "procedure,_shortened": "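On a CQ1 microscope at 37°C and 5% CO2, live cells were imaged after compound addition. They had been stained at seeding with Hoechst33342, BioTracker Green Microtubule Cytoskeleton Dye, MitoTracker Red and Annexin V Alexa Fluor 680. CellPathfinder machine-learning gating assigned cells to Hoechst high-intensity objects or normal cells, normal cells to healthy, pyknosed or fragmented nuclei, and pyknosed cells to mitotic or apoptotic. Tubulin, mitochondrial-mass and membrane-permeability phenotypes are per cents of healthy-nucleus cells.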", "note": "Several values for one entry are separate records, joined by “and”; a condition that tells them apart may be missing. Equal values may be shown once."}
{"smiles": "Cn1cc(C2=C(c3cn(C4CCN(Cc5ccccn5)CC4)c4ccccc34)C(=O)NC2=O)c2ccccc21", "note": "[ENZASTAURIN]", "values": [{"measurement": "Population Apoptotic (%)", "setting": "12 h, replicate 1", "value": "23% and 42%"}, {"measurement": "Population Fragmented Nuclei (%)", "setting": "12 h, replicate 1", "value": "18% and 16%"}, {"measurement": "Population Healthy Nuclei (%)", "setting": "12 h, replicate 1", "value": "49% and 29%"}, {"measurement": "Population Hoechst High Intensity Objects (%)", "setting": "12 h, replicate 1", "value": "14% and 15%"}, {"measurement": "Population Membrane Permeable-Phenotype (%)", "setting": "12 h, replicate 1", "value": "13% and 12%"}, {"measurement": "Population Mitotic Cells (%)", "setting": "12 h, replicate 1", "value": "76% and 57%"}, {"measurement": "Population Normal (%)", "setting": "12 h, replicate 1", "value": "85% and 84%"}, {"measurement": "Population Pyknosed Nuclei (%)", "setting": "12 h, replicate 1", "value": "31% and 53%"}, {"measurement": "Total Cell Count", "setting": "12 h, replicate 1", "value": "539 and 569"}, {"measurement": "Population Apoptotic (%)", "setting": "12 h, replicate 2", "value": "28% and 14%"}, {"measurement": "Population Fragmented Nuclei (%)", "setting": "12 h, replicate 2", "value": "3% and 4%"}, {"measurement": "Population Healthy Nuclei (%)", "setting": "12 h, replicate 2", "value": "77% and 86%"}, {"measurement": "Population Hoechst High Intensity Objects (%)", "setting": "12 h, replicate 2", "value": "6% and 4%"}, {"measurement": "Population Membrane Permeable-Phenotype (%)", "setting": "12 h, replicate 2", "value": "2% and 6%"}, {"measurement": "Population Mitochondria Different-Phenotype (%)", "setting": "12 h, replicate 2", "value": "72% and 25%"}, {"measurement": "Population Mitotic Cells (%)", "setting": "12 h, replicate 2", "value": "71% and 85%"}, {"measurement": "Population Normal (%)", "setting": "12 h, replicate 2", "value": "93% and 95%"}, {"measurement": "Population Pyknosed Nuclei (%)", "setting": "12 h, replicate 2", "value": "19% and 9%"}, {"measurement": "Population Tubulin-Different-Phenotype (%)", "setting": "12 h, replicate 2", "value": "87% and 37%"}, {"measurement": "Total Cell Count", "setting": "12 h, replicate 2", "value": "1031 and 1115"}, {"measurement": "Population Apoptotic (%)", "setting": "24 h, replicate 1", "value": "49% and 19%"}, {"measurement": "Population Fragmented Nuclei (%)", "setting": "24 h, replicate 1", "value": "19% and 16%"}, {"measurement": "Population Healthy Nuclei (%)", "setting": "24 h, replicate 1", "value": "39% and 65%"}, {"measurement": "Population Hoechst High Intensity Objects (%)", "setting": "24 h, replicate 1", "value": "24% and 11%"}, {"measurement": "Population Membrane Permeable-Phenotype (%)", "setting": "24 h, replicate 1", "value": "11% and 6%"}, {"measurement": "Population Mitotic Cells (%)", "setting": "24 h, replicate 1", "value": "50% and 80%"}, {"measurement": "Population Normal (%)", "setting": "24 h, replicate 1", "value": "75% and 88%"}, {"measurement": "Population Pyknosed Nuclei (%)", "setting": "24 h, replicate 1", "value": "41% and 18%"}, {"measurement": "Population Tubulin-Different-Phenotype (%)", "setting": "24 h, replicate 1", "value": "76% and 32%"}, {"measurement": "Total Cell Count", "setting": "24 h, replicate 1", "value": "506 and 516"}, {"measurement": "Population Fragmented Nuclei (%)", "setting": "24 h, replicate 2", "value": "4% and 12%"}, {"measurement": "Population Healthy Nuclei (%)", "setting": "24 h, replicate 2", "value": "85% and 83%"}, {"measurement": "Population Hoechst High Intensity Objects (%)", "setting": "24 h, replicate 2", "value": "9% and 5%"}, {"measurement": "Population Membrane Permeable-Phenotype (%)", "setting": "24 h, replicate 2", "value": "3% and 4%"}, {"measurement": "Population Mitotic Cells (%)", "setting": "24 h, replicate 2", "value": "68% and 93%"}, {"measurement": "Population Normal (%)", "setting": "24 h, replicate 2", "value": "90% and 94%"}, {"measurement": "Population Tubulin-Different-Phenotype (%)", "setting": "24 h, replicate 2", "value": "77% and 27%"}, {"measurement": "Total Cell Count", "setting": "24 h, replicate 2", "value": "1011 and 1578"}]}
